30 molecules from ChEMBL document CHEMBL1139136, “Synthesis of novel diaryl ethers and their evaluation as antimitotic agents” (Bioorg Med Chem Lett, 2007) can be followed below.

The structures appear in SMILES notation. Activity calls are given as the source filed them. The calls are words filed in the database; no cut-off is given here. Where only a bound is given, the exact number is not on record here.

One test has as its system HL-60. Description: Antiproliferative activity against human HL60 cells. It counts as functional, cell-based. An outline of the steps: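 Human myeloid leukemia HL-60 cells; antiproliferative IC50 (µM) by a previously described protocol, each series repeated independently at least two to three times.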
Test [1] deals with T1, Tubulin (Homo sapiens) (UniProt P68371+Q9H4B7+P0DPH7+P68366+Q13509+Q71U36+P04350+Q3ZCM7+P07437+P68363+Q9BQE3+Q6PEY2+Q13885+Q9BVA1+Q9BUF5). Nature of the test: Inhibition of tubulin polymerization at 10 ug/ml. Type of test: protein-complex assay. In outline: (§1)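 Kit-based tubulin assembly assay with compounds dissolved in DMSO. All components go into wells held at 0 °C and a baseline is set at 340 nm. Assembly is read at 0 °C and then at 37 °C. Results are percent inhibition against a vehicle control at each tested concentration.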

The target of test [2] is T1, Tubulin (Homo sapiens). Nature of the test: Inhibition of tubulin polymerization at 20 ug/ml. It counts as protein-complex assay.
Test [3] addresses T1, Tubulin (Homo sapiens). Nature of the test: Inhibition of tubulin polymerization at 1 ug/ml. It counts as protein-complex assay. In outline: as §1
For test [4], the target named is T1, Tubulin (Homo sapiens). Description: Inhibition of tubulin polymerization at 3 ug/ml. It counts as protein-complex assay. In outline:
as §1

Take `CCOC(=O)c1ccc(Oc2ccc(OC)c(F)c2)cc1`: in the test on HL-60, the IC50 (usually the concentration that gives 50% inhibition) is 3.5 µM. Further, the inhibition – broadly, the share of the control response that was lost under treatment – against Tubulin (Homo sapiens) [1] is 12.5%.
`CCOC(=O)c1ccc(Oc2ccc(OC)c(OC)c2)cc1O` displayed an IC50 with HL-60 of 1.5 µM. The inhibition turned out to be 5.5% at Tubulin (Homo sapiens) [1] and 13.3% at Tubulin (Homo sapiens) [2].
`CCOC(=O)c1ccc(Oc2ccc(Cl)cc2)cc1`: the IC50 in the test on HL-60 was > 20 µM.
Same read-out and setting: with `CCOC(=O)c1ccc(Oc2ccc(C#N)cc2)cc1` the figure was > 20 µM.
Same read-out and setting: with `COC(=O)c1cccc(Oc2ccc(OC)c(F)c2)c1` the figure was > 20 µM; with `COC(=O)c1ccc(Oc2ccc(OC)cc2)c(N)c1`, > 20 µM.
The same measure, in the same setting: the result for `CCOC(=O)c1ccc(Oc2ccc(N(C)C)cc2)cc1O` reads > 30 µM.
Consider `COC(=O)c1ccc(Oc2ccc(OC)cc2)c([N+](=O)[O-])c1`, for which the IC50 in the test with HL-60 is > 20 µM.
Still for that read-out and setting: the result for `COc1cccc(OC)c1Oc1ccc(C#N)cc1` reads > 20 µM.
For the molecule `COc1ccc(Oc2ccc(C(=O)NC3CC3)cc2)cc1F`, the midpoint of inhibition with HL-60, the IC50, lay at 14.1 µM. Besides, the inhibition at Tubulin (Homo sapiens) [1] is 8.7%.
Take `COC(=O)c1ccc(Oc2ccc(OC)c(OC)c2)c([N+](=O)[O-])c1`: the IC50 with HL-60 is > 20 µM.
On to `CCOC(=O)c1ccc(Oc2ccc(OC)c(OC)c2)cc1`, for which the IC50 in the test with HL-60 is > 20 µM.
Turning to `CCOC(=O)c1ccc(Oc2ccc(OC)cc2)cc1`, the 50% inhibitory concentration (IC50) in the test with HL-60 is > 20 µM.
`COC(=O)c1ccc(Oc2ccc(OC)c(OC)c2)c(I)c1` registered an IC50 in the test with HL-60 of 5.62 µM. At Tubulin (Homo sapiens) [1], the outcome was inactive.
As to `CCOC(=O)c1ccc(Oc2ccc(N(C)C)cc2)cc1`, the IC50 in the test with HL-60 was > 20 µM.
On the same count and under the same terms, the result for `COC(=O)c1ccc(Oc2ccc(OC)cc2)c(I)c1` reads > 20 µM; that for `COC(=O)c1cccc(Oc2ccc(OC)cc2)c1`, > 20 µM.
As for `COc1cccc(OC)c1Oc1ccc(N(C)C)cc1`, the IC50 in the test on HL-60 is 11.4 µM. For the same molecule, the inhibition against Tubulin (Homo sapiens) [1] was determined as 12.5%.
Take `COc1ccc(Oc2ccc(C(=O)N(C)OC)cc2)cc1F`: the IC50 in the test on HL-60 was > 30 µM.
On the same count and under the same terms, the result for `CCOC(=O)c1ccc(Oc2ccc(F)c(F)c2)cc1` reads > 30 µM; that for `CCOC(=O)c1ccc(Oc2ccc(OC)c(F)c2)cc1O`, > 30 µM; that for `COc1ccc(Oc2ccc(C(=O)O)cc2)cc1F`, > 30 µM.
As for `COC(=O)c1cccc(Oc2ccc(C#N)cc2)c1`, in the test with HL-60, the IC50 is > 20 µM.
On the same count and under the same terms, the result for `CCOC(=O)c1ccc(Oc2ccc(F)c(F)c2)cc1O` reads > 30 µM.
Still for that read-out and setting: with `COc1ccc(Oc2c(OC)cccc2OC)cc1F` the figure was > 20 µM.
Consider `COc1ccc(S(=O)(=O)Nc2cccnc2Nc2ccc(O)cc2)cc1` [ABT-751], for which half-maximal inhibition in the test on HL-60 (IC50) was put at 0.34 µM. Also, the inhibition against Tubulin (Homo sapiens) [1] is 96.3%; against Tubulin (Homo sapiens) [3], 40%; against Tubulin (Homo sapiens) [4], 74.6%.
Take `COC(=O)c1ccc(Oc2ccc(OC)c(OC)c2)c(N)c1`: the IC50 in the test with HL-60 was > 20 µM.
On the same count and under the same terms, the result for `CCOC(=O)c1ccc(Oc2ccc(OC)cc2)cc1O` reads > 30 µM; that for `COC(=O)c1cccc(Oc2ccc(N(C)C)cc2)c1`, > 20 µM.
Same read-out and setting: the result for `COc1ccc(Oc2ccc(C(=O)NCCc3ccccc3)cc2)cc1F` reads 20.6 µM.
